# An excerpt weighted towards active compounds, which were near 5.6% of everything screened.
# XBP1 UPR activ = adaptive UPR (XBP1) activation. CHO-XBP1 luciferase reporter, IRE1-XBP1 UPR activation, luminescence; percent of tunicamycin response, DMSO as zero. activation, % at 20 µM. 330,000 compounds, 0.33% hits. AID 463104;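 active = versus positive control, 20 µM dose yields 30% or more activation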;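 note: 100% = tunicamycin at 10 µg/mL and 0% = DMSO only wells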
#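 Assay system: IRE1-XBP1 luciferase reporter CHO line. Input: 1000 cells/well. Buffer or medium: F12 with 10% serum. Doses: 20 µM, 1% DMSO. Times: overnight seeding at 37 °C, 6 h compound treatment at 37 °C. Technique: Steady-Glo luciferase glow luminescence, 10 min after reagent addition.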
# NR3A LBD binder = NR3A (human) ligand-binding domain modulation. NR3A LBD differential scanning fluorimetry, Tm shift; 0% = protein alone, 100% = glycine-bound protein. Tm shift relative to glycine control, % at 25 µM. 340,000 compounds, 2.5% hits. AID 1259313;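 active = melting temperature shift of at least 10% of the positive control shift, at one fixed dose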
# aDG glyco act = increases alpha dystroglycan glycosylation; activation, % at 10 µM; Pro5-aDG cells, alpha-DG glycosylation AlphaScreen (IIH6); 0% Pro5, 100% B10-LARGE cell signal; AID 624168; 360,000 compounds, 0.22% hits;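 active = activation of at least 8% versus controls, or a plate z-score of at least 8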;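 note: Pro5 are CHO cells carrying HIG-tagged alpha-DG that lacks glycosylation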
# CHOP inhibitor = blocks CHOP induction under ER stress; inhibition, % at 10 µM; 220,000 compounds, 3.8% hits; CHO-K1 CHOP-promoter luciferase, tunicamycin-induced, 15-18 h;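 active = compounds that reduced the stress-induced luciferase reporter signal by more than about 70% of percent inhibition, limit read from the data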;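 note: 0% = tunicamycin plus vehicle and 100% = wells without tunicamycin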
# UPR CHOP act = activators of apoptotic arm of unfolded protein response (CHOP); CHO-CHOP luciferase reporter, UPR activation, luminescence; percent of tunicamycin response over DMSO baseline; AID 449763; 330,000 compounds, 0.34% hits; activation, % at 10 µM;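 active = at 10 µM dose, activation of 40% or more, normalized to positive control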;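 note: 100% = tunicamycin at 10 µg/mL and 0% = DMSO alone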
#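 System: CHO-CHOP luciferase reporter cell line | Buffer or medium: F12 medium containing 10% fetal bovine serum | Doses: One dose, 10 µM in 0.5% DMSO | Times: 6 h compound exposure at 37 °C after overnight seeding | Signal: Luciferase luminescence | Read-out: % activation vs tunicamycin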
# MPTP block = blocks calcium-induced mitochondrial swelling; isolated mouse mitochondria, Ca2+ swelling absorbance, 30 min; inhibition, % at 10 µM; 360,000 compounds, 1.4% hits;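 active = inhibition of 50% or more, scaled per plate between neutral and stimulator controls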;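 note: 0% = DMSO wells given calcium and 100% = 1 mM EGTA wells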
# Rh123 counter = mitochondrial membrane potential, counter-screen; isolated mitochondria, Rhodamine 123 fluorescence; shares compounds with MPTP block; AID 624504; inhibition, % at 10 µM; 5,000 compounds, 78% hits; in the data active = inhibition above about 22%;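 note: 0% = DMSO vehicle and 100% = positive control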
# MPTP swell DR = MPTP inhibition, dose response swelling confirmation; shares compounds with MPTP block; isolated mitochondria swelling, absorbance; IC50, µM; 780 compounds, 58% hits; AID 651561; in the data active = IC50 below about 20 µM
# MPTP cs DR = active in counter-screen for permeability transition pore inhibitors. IC50, µM. shares compounds with MPTP block. isolated mitochondria counterscreen, fluorescence read-out. 780 compounds, 49% hits; in the data active = IC50 below about 80 µM
# An asterisk follows results filed as active; i = inactive; . = no result given.
SMILES,XBP1 UPR activ,NR3A LBD binder,aDG glyco act,CHOP inhibitor,UPR CHOP act,MPTP block,Rh123 counter,others
COc1ccc(Cn2nnnc2C(c2ccc(C)cc2)N2CCN(C3CCCC3)CC2)cc1 (stereo unspecified),-4,-2,0,20,2,77*,-10,MPTP swell DR=>100;MPTP cs DR=>80
c1cncc(-c2nc3ccccc3[nH]2)c1,-2,2,0,11,0,0,.,
CC(C)(C)CC(C)(C)c1ccc(O)c(Cc2ccc(Cl)cc2Cl)c1,.,12*,0,.,.,95*,5,MPTP swell DR=i;MPTP cs DR=6.4*
O=S(=O)(c1ccccc1)c1nc(Nc2cccc(O)c2)sc1Cl,-3,11*,1,26,0,54*,39*,
c1ccc(CC2CCN(C3=Nc4cccc5cccc3c45)CC2)cc1,1,-2,0,88*,5,51*,29*,
CC(=O)Nc1cnc(/C=C\CCCO)cn1,.,.,0,.,.,-1,.,
COc1cc(/C=C/c2ccc3cccc(OC)c3n2)c(OC(C)=O)c([N+](=O)[O-])c1,4,9,0,38,4,9,.,
CCOC(=O)CNc1nnc(SCC(=O)OCC)[nH]c1=O,1,1,0,46,-2,58*,-4,MPTP swell DR=>100;MPTP cs DR=>80
Cc1cc(C)c(CN2CCN(C(=O)Cn3cnc4c(OCc5ccccc5)ncnc43)CC2)c(C)c1,-5,0,0,.,4,67*,84*,
Fc1cc2[nH]c(=S)[nH]c2c(Br)c1N1CCSCC1,10,-1,0,.,4,0,.,
Cc1cc(N)n2nc(-c3ccccc3)cc2n1,.,-22,0,-6,.,0,.,
Cc1nc(NC2CCCCC2)c2nnn(Cc3ccccc3Cl)c2n1,0,-1,0,.,0,0,.,
CN(Cc1ccccc1)c1nc(-c2cccc([N+](=O)[O-])c2)nc2ccccc12,-2,-5,0,29,0,67*,1,MPTP swell DR=19*;MPTP cs DR=>80
CC1=C(C(=O)Nc2ccccc2)C2(CCCCC2)C(C#N)=C(SCC(N)=O)N1,1,0,0,0,0,-1,.,
Cc1noc(C)c1C(=O)Nc1cccc(S(=O)(=O)N2CCOCC2)c1,-1,0,0,.,0,-1,.,
CCc1ccc(C2C(C#N)=C(N)SC(N)=C2C#N)s1,-1,-3,0,11,-2,77*,56*,
COc1ccccc1/C=C/C=N/n1c(-c2ccc(F)cc2)n[nH]c1=S,-1,-9,0,-27,1,2,.,
Cn1c(NN)nc2c1c(=O)n(Cc1ccccc1)c(=O)n2C,-10,1,0,.,2,2,.,
Clc1ccc2ccc3cccnc3c2n1,-3,3,0,.,3,0,.,
CC(=O)NC(CCc1ccc(Cl)c(Cl)c1)c1cccc(O)c(=O)c1 (stereo unspecified),.,.,2,.,.,0,.,
CCn1cc(/C=C(\NC(=O)c2ccc(OC)c(OC)c2)C(=O)NCCCN2CCOCC2)c2ccccc21,-2,-1,0,.,-2,0,.,
O=C(Nc1ccc(Nc2ccccc2)cc1)c1ccco1,-1,6,0,-27,3,0,.,
CC(=O)NC(CC(=O)NNC(=O)c1cc2ccccc2cc1O)c1ccccc1 (stereo unspecified),-8,-1,0,.,0,1,.,
O=C(Nc1cccc(C(F)(F)F)c1)N1CCC(c2nc(-c3ccc(F)cc3)no2)CC1,-1,21*,2,91*,4,77*,89*,
CCCCNc1c(-c2ccc(Sc3ccc(OC)cc3)cc2)nc2cc(C)ccn12,1,-34,2,.,1,60*,97*,
SMILES,XBP1 UPR activ,NR3A LBD binder,aDG glyco act,CHOP inhibitor,UPR CHOP act,MPTP block,Rh123 counter,others
O=C(CCSc1ccccc1Cl)Nc1cccc([N+](=O)[O-])c1,3,9,0,-4,2,89*,84*,
CC1=CC(C)(C(Cl)(Cl)Cl)C(C)=CC1=NO (stereo unspecified),.,.,0,.,.,1,.,
Cc1ccc(C(=O)NC(=S)Nc2cccc3nsnc23)cc1,6,0,0,1,4,-5,.,
CC(C)CNC(=S)N1CCC(c2nc(-c3ccc(F)cc3)no2)CC1,0,-6,0,39,-2,95*,94*,
CC1CC(C)C(=O)C(C(CC2CC(=O)NC(=O)C2)OC(=O)CC(=O)c2ccccc2)C1 (stereo unspecified),.,-2,0,.,.,-1,.,
C[C@@H]1CN([C@@H](C)CO)C(=O)CCCn2nncc2CO[C@H]1CN(C)S(=O)(=O)c1ccccc1F,.,.,0,.,.,0,.,
CCn1c(-c2ccco2)nc2ccccc21,1,2,0,-7,3,92*,2,MPTP swell DR=8.7*;MPTP cs DR=>80
O=C(Nc1ccc(Cl)cc1)NC1CCCCC1Cc1ccco1 (stereo unspecified),-1,5,0,45,1,105*,83*,
O=C(NNC(=S)Nc1cccc(Cl)c1)c1ccccc1OC(F)F,1,0,0,-3,0,86*,90*,
Cc1cccc(OCC(=O)Oc2ccc(Cl)cc2)c1,-3,-1,0,.,1,3,.,
O=C(N/N=C/c1cc([N+](=O)[O-])ccc1O)NC12CC3CC(CC(C3)C1)C2,-7,8,0,25,-2,74*,44*,
O=C(CNc1ccc(C(F)(F)F)cc1)Nc1cccc(S(=O)(=O)N2CCCCC2)c1,.,.,1,.,.,66*,90*,
CCCOc1ccc(C(=O)NNC(=S)NC(=O)c2cc(-c3ccc(Cl)cc3)nc3ccccc23)cc1,14,14*,0,72*,16,93*,20*,
O=C(CSc1ncnc2ccccc12)c1ccc2c(c1)OCCO2,2,-1,1,40,5,58*,65*,
CCOC(=O)c1sc(NC(=O)c2cccc(S(=O)(=O)N(CC)CC)c2)cc1C,10,3,6,49,1,51*,11,MPTP swell DR=>100;MPTP cs DR=<2.5*
C=CCN(C(=O)c1ccc2snnc2c1)c1ccccc1,-5,0,1,.,0,-1,.,

# High-throughput results as filed in PubChem BioAssay.
